Here are results for 33 molecules from ChEMBL document CHEMBL3352690, “Synthesis and evaluation of arylpiperazines derivatives of 3,5-dioxo-(2H,4H)-1,2,4-triazine as 5-HT1AR ligands” (Bioorg Med Chem Lett, 2014).

Experiment [1] deals with T1, Adrenergic receptor alpha-1 (Homo sapiens, UniProt P35348+P25100+P35368).
T1 sequence (P35348 whole entry): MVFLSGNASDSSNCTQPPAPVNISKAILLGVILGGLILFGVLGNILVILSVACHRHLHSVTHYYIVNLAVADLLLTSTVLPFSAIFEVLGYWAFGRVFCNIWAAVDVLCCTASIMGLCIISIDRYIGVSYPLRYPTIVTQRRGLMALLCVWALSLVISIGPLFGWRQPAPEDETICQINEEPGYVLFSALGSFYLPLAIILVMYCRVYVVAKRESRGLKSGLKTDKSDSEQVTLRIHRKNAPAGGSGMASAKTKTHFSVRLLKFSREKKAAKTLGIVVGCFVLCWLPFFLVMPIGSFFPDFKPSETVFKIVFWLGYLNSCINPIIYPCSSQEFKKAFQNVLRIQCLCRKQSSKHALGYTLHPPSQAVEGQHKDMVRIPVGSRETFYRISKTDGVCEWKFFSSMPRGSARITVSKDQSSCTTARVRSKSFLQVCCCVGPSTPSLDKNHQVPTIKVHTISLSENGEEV
T1 sequence (P25100 whole entry): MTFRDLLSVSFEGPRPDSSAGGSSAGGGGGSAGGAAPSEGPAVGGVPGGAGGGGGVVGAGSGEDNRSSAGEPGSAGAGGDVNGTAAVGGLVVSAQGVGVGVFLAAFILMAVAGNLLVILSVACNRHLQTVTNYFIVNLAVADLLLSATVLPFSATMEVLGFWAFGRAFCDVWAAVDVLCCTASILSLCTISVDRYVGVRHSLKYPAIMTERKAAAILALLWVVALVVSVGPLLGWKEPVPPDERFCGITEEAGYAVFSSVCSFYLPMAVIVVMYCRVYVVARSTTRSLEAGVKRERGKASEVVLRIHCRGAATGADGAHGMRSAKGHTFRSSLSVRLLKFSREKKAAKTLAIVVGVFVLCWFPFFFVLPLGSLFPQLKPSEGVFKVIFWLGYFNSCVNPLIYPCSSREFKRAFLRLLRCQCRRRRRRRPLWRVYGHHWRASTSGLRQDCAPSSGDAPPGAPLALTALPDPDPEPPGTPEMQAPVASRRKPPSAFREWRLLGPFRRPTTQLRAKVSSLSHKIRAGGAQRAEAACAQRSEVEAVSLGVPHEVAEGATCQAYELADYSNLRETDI
T1 sequence (P35368 whole entry): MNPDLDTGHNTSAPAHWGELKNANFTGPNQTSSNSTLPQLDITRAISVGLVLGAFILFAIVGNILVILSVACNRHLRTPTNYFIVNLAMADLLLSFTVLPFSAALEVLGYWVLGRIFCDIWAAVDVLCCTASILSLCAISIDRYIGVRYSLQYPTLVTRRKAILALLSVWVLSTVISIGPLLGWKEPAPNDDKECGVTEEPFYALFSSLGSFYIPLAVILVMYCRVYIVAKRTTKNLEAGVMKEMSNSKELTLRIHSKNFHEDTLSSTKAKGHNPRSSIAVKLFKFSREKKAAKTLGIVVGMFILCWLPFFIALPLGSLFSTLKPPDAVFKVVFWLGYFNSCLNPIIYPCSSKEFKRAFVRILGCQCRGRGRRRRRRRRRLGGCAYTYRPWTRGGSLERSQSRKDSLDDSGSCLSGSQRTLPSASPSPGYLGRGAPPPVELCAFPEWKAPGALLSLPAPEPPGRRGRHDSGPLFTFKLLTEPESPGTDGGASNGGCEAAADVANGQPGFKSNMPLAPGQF
The experiment in a line: Displacement of [3H]-7-methoxyprazosin from alpha1 adrenergic receptor (unknown origin) by competition binding assay. In outline: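 Competition binding against [3H]-7-methoxyprazosin, with phentolamine as the reference compound.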

Experiment [2] addresses T2, 5-hydroxytryptamine receptor 1A (Homo sapiens, UniProt P08908).
T2 sequence (P08908 whole entry): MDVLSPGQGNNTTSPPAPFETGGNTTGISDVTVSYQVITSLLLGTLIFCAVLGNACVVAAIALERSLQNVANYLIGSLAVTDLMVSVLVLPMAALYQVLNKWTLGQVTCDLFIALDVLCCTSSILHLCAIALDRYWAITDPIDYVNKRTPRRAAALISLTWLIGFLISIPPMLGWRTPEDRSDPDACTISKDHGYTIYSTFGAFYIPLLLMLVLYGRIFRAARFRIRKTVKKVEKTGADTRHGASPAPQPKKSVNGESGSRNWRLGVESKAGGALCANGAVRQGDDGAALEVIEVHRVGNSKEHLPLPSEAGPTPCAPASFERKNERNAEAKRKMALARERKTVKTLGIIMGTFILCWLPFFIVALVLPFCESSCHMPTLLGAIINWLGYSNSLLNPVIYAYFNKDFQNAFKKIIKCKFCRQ
Put plainly: Displacement of [3H]8-OH-DPAT from 5HT1AR (unknown origin) by competition binding assay. Background: Loss of bound radioactivity is the signal in a displacement assay; it reports binding, not function.

For experiment [3], the target named is T3, 5-hydroxytryptamine receptor 1A (Homo sapiens) (UniProt P08908).
T3 sequence (whole entry): T2 sequence (P08908 whole entry)
Put plainly: Agonist activity at human 5HT1AR expressed in CHO cells assessed as increase in [35S]GTPgammaS binding by liquid scintillation spectrometry relative to untreated control. The format is functional, cell-based. The following applies: in the assay text read “relative to 5-HT” for “relative to untreated control”. The gist of the method: (§1)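 CHO-h5-HT1A cell membranes (30 μg) preincubated 5 min at room temperature with set concentrations of ligand in 20 mM HEPES pH 7.4, 3 mM MgCl2, 100 mM NaCl, 3 μM GDP. [35S]GTPγS (0.1 nM) then added, 60 min at room temperature. Stopped by rapid filtration through GF/B filters with three ice-cold 20 mM HEPES pH 7.4 washes. Bound radioactivity counted by liquid scintillation.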
On the technique in general: Binding of GTPγS marks nucleotide exchange on a G protein.

Experiment [4] has as its target T3, 5-hydroxytryptamine receptor 1A (Homo sapiens). Put plainly: (§2) Agonist activity at human 5HT1AR expressed in CHO cells assessed as increase in [35S]GTPgammaS binding by liquid scintillation spectrometry. The format is functional, cell-based. The gist of the method:
as §1

Experiment [5] addresses T2, 5-hydroxytryptamine receptor 1A. Described as §2. Type of experiment: functional, cell-based. The gist of the method:
as §1

The species entered for the next experiment is Homo sapiens. Put plainly: Selectivity index, ratio of Ki for alpha1 adrenergic receptor (unknown origin) to Ki for 5HT1AR (unknown origin).

A value given as a limit tells only on which side of the number the result lay.

In general, Ki refers to the dissociation constant of the complex between target and ligand, obtained from inhibition or displacement. Read a low Ki as a stronger hold on the target. Take `COc1ccc2cccc(N3CCN(CCCCCn4ncc(=O)n(C)c4=O)CC3)c2c1`: the Ki in experiment [1] is > 10000 nM; in experiment [2], 240 nM.
For `COc1ccc2cccc(N3CCN(CCCn4ncc(=O)n(C)c4=O)CC3)c2c1`, in that order: > 10000 nM and 175 nM.
In general, Emax refers to the maximal effect, on the per cent scale that the assay sets. As usually defined, the EC50 is the midpoint of the concentration-response curve. On to `Cn1c(=O)cnn(CCCCN2CCN(c3ncccc3F)CC2)c1=O`, for which the inhibition constant Ki in experiment [1] was > 10000 nM; in experiment [2], 1.2 nM. In experiment [3], the Emax came out at 80%. Besides, the Activity result in experiment [4] is “Dose-dependent effect”. The EC50 in experiment [5] stood at 0.8 nM.
On to `Cn1c(=O)cnn(CCCCN2CCN(c3cccc(Br)n3)CC2)c1=O`, for which the Ki in experiment [1] is > 10000 nM; in experiment [2] it was 1.4 nM.
For `Cn1c(=O)cnn(CCCCN2CCN(c3ccccc3)CC2)c1=O`, the Ki in experiment [1] turned out to be 64 nM; in experiment [2], 2.5 nM. The Emax in experiment [3] turned out to be 93%. Besides, in the experiment filed under Homo sapiens, the Ratio Ki was determined as 25. Besides, the Activity entry in experiment [4] is “Dose-dependent effect”. In experiment [5], the EC50 came out at 0.3 nM.
Take `Cn1c(=O)cnn(CCCCN2CCN(c3ccccc3OCCCF)CC2)c1=O`: the Ki in experiment [1] amounted to 280 nM; in experiment [2], 0.8 nM. Besides, in the experiment listed under Homo sapiens, the Ratio Ki stood at 42.
For the molecule `Cn1c(=O)cnn(CCCCN2CCN(c3ccccc3C#N)CC2)c1=O`, the Ki in experiment [1] came to 7.3 nM; in experiment [2], 0.835 nM.
Consider `CCOc1ccc2cccc(N3CCN(CCCCn4ncc(=O)n(C)c4=O)CC3)c2c1`, for which the Ki came out at 48 nM in experiment [1] and 2.1 nM in experiment [2].
For `Cn1c(=O)cnn(CCCCN2CCN(c3ccccn3)CC2)c1=O`, the Ki stood at 262 nM in experiment [1] and 1.1 nM in experiment [2]. The Emax in experiment [3] turned out to be 85%. In addition, the Activity entry in experiment [4] was “Dose-dependent effect”. In addition, the EC50 in experiment [5] stood at 0.08 nM.
With `Cn1c(=O)cnn(CCCCN2CCN(c3ccccc3O)CC2)c1=O`, the Ki in experiment [1] is > 10000 nM; in experiment [2], 1.7 nM. In addition, in the experiment filed under Homo sapiens, the Ratio Ki is > 10000.
For `Cn1c(=O)cnn(CCCCN2CCN(c3ccccc3S)CC2)c1=O`, the inhibitory constant (Ki) was > 10000 nM in experiment [1] and 8 nM in experiment [2].
For `Cn1c(=O)cnn(CCCN2CCN(c3ccccc3F)CC2)c1=O`, in that order: > 10000 nM and 250 nM.
For `Cn1c(=O)cnn(CCCCN2CCN(c3cccc4ccc(O)cc34)CC2)c1=O`, in that order: 24.5 nM and 0.44 nM.
Turning to `Cn1c(=O)cnn(CCCCN2CCN(c3c(Br)cccc3C#N)CC2)c1=O`, the values for the Ki in experiment [1] and in experiment [2] were 450 nM and 28 nM, respectively.
`Cn1c(=O)cnn(CCCCN2CCN(c3cccc(F)n3)CC2)c1=O`: the Ki in experiment [1] was > 10000 nM; in experiment [2], 0.2 nM. The Emax in experiment [3] turned out to be 95%. The Activity result in experiment [4] was “Dose-dependent effect”. The 50% effective concentration (EC50) in experiment [5] came out at 0.2 nM.
`Cn1c(=O)cnn(CCCCN2CCN(c3ccc(F)cn3)CC2)c1=O`: the Ki is > 10000 nM in experiment [1] and 68 nM in experiment [2].
For `COc1ccc(N2CCN(CCCCn3ncc(=O)n(C)c3=O)CC2)c(C#N)c1`, in that order: 380 nM and 215 nM.
For `CCOc1ccccc1N1CCN(CCCCn2ncc(=O)n(C)c2=O)CC1`, in that order: 1.8 nM and 0.66 nM.
As to `COc1ccc(N2CCN(CCCCn3ncc(=O)n(C)c3=O)CC2)c(OC)c1`, the Ki in experiment [1] is > 10000 nM; in experiment [2], 190 nM.
Regarding `COc1ccccc1N1CCN(CCCCCn2ncc(=O)n(C)c2=O)CC1`, the Ki is > 10000 nM in experiment [1] and 150 nM in experiment [2].
As for `Cn1c(=O)cnn(CCCCN2CCN(c3ccccc3F)CC2)c1=O`, the Ki in experiment [1] is 9.73 nM; in experiment [2] it was 1.89 nM.
For `COc1ccc(N2CCN(CCCCn3ncc(=O)n(C)c3=O)CC2)cc1`, in that order: > 10000 nM and 414 nM.
The corresponding values for `CSc1ccccc1N1CCN(CCCCn2ncc(=O)n(C)c2=O)CC1` are 1.8 nM and 0.46 nM.
For `Cn1c(=O)cnn(CCCCN2CCN(c3ncccn3)CC2)c1=O` [EPTAPIRONE], in that order: > 10000 nM and 175 nM.
As to `Cn1c(=O)cnn(CCCCN2CCN(c3cccc(O)c3)CC2)c1=O`, the results for the Ki in experiment [1] and in experiment [2] were > 10000 nM and 2.8 nM, respectively.
For `COc1ccccc1N1CCN(CCn2ncc(=O)n(C)c2=O)CC1`, in that order: > 10000 nM and 240 nM.
The corresponding values for `CNc1ccccc1N1CCN(CCCCn2ncc(=O)n(C)c2=O)CC1` are 450 nM and 220 nM.
The corresponding values for `CN(C)c1ccccc1N1CCN(CCCCn2ncc(=O)n(C)c2=O)CC1` are 350 nM and 180 nM.
As for `Cn1c(=O)cnn(CCCCN2CCN(c3ccc(I)cc3)CC2)c1=O`, the figures for the inhibitory constant (Ki) in experiment [1] and in experiment [2] were 103 nM and 58.8 nM, respectively.
The corresponding values for `COc1ccccc1N1CCN(CCCn2ncc(=O)n(C)c2=O)CC1` are > 10000 nM and 180 nM.
For `Cn1c(=O)cnn(CCCCN2CCN(c3c(F)cccc3C#N)CC2)c1=O`, in that order: > 10000 nM and 4.8 nM.
The corresponding values for `Cn1c(=O)cnn(CCCN2CCN(c3ccccc3)CC2)c1=O` are > 10000 nM and 350 nM.
As to `COc1ccccc1N1CCN(CCCCn2ncc(=O)n(C)c2=O)CC1`, the Ki in experiment [1] came to 6.75 nM. In the experiment filed under Homo sapiens, the Ratio Ki amounted to 45. In addition, in experiment [4], the Activity entry is “Dose-dependent effect”.
